One assay concerns A549. The assay can be described thus: Cytotoxicity against human A549 cells assessed as reduction in cell viability by MTT assay. It counts as functional, cell-based.
In a further assay the test system is HepG2. The assay is described as follows: Cytotoxicity against human HepG2 cells assessed as reduction in cell viability by MTT assay. It counts as functional, cell-based. (Formazan colour is commonly taken as a measure of viable cells.)
The next assay relates to MCF7. The assay can be described thus: Cytotoxicity against human MCF7 cells assessed as reduction in cell viability by MTT assay. In kind it is functional, cell-based.
In a further assay the target is Tubulin. The assay can be described thus: Inhibition of tubulin polymerization in human A549 cells assessed as decrease in polymerized fraction of tubulin content after 48 hrs by western blot analysis. It counts as cell-based. The procedure, abridged: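 A549 cells exposed to test agents at 1 μM for 48 h. Soluble and polymerized tubulin fractions were collected separately and tubulin levels in each were detected by western blot.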
A general note: A western blot detects proteins with antibodies after separation by electrophoresis.

In assay [1] the target is T1, Tubulin (Homo sapiens) (UniProt P68371+Q9H4B7+P0DPH7+P68366+Q13509+Q71U36+P04350+Q3ZCM7+P07437+P68363+Q9BQE3+Q6PEY2+Q13885+Q9BVA1+Q9BUF5). The assay is described as follows: Inhibition of tubulin polymerization in human A549 cells assessed as decrease in polymerized fraction of tubulin content at 1 uM after 48 hrs by Western blot analysis relative to control. It counts as cell-based. The procedure, abridged: (§1)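 A549 cells exposed to test agents at 1 μM for 48 h. Combretastatin A-4 (1 μM) run in parallel as positive control and DMSO as negative control. Soluble and polymerized tubulin fractions were collected separately and tubulin levels in each were detected by western blot.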

Assay [2] addresses T1, Tubulin (Homo sapiens). The assay can be described thus: Inhibition of tubulin polymerization in human A549 cells assessed as increase in soluble fraction of tubulin at 1 uM measured after 48 hrs by western blot analysis. It counts as cell-based. The essentials: as §1

Calls of active or inactive are those of the source. The calls are words filed in the database; no cut-off is given here.

One may read the IC50 as the concentration at which inhibition is half-maximal. For the compound `COc1ccc(C2CC(c3ccc(OCc4nnn[nH]4)c(OC)c3)=NO2)cc1OC` (configuration not stated), the figures for the IC50 with A549, with HepG2 and in the assay on MCF7 were 12.5 µM, 3.12 µM and 25 µM, respectively.
What is called inhibition is the drop in the measured response relative to a control, in per cent. As for `COc1cc(C2=NNC(c3ccc(Cl)cc3)C2)ccc1OCc1nnn[nH]1` (configuration not stated), the IC50 in the assay with A549 was 1.11 µM; in the assay with HepG2 it was 0.96 µM; on Tubulin it was 2.94 µM; in the assay on MCF7, 1.04 µM. The inhibition at Tubulin (Homo sapiens) [1] is 62.6%. In addition, the inhibition result on Tubulin (Homo sapiens) [2] is “Active”.
For the compound `COc1cc(C2=NOC(c3ccc(O)cc3)C2)ccc1OCc1nnn[nH]1` (configuration not stated), the IC50 in the assay with A549 stood at 3.12 µM; in the assay with HepG2, 6.25 µM; with MCF7, 25 µM.
Take `COc1ccc(C2CC(c3ccc(OCc4nnn[nH]4)c(OC)c3)=NN2)cc1` (configuration not stated): the IC50 in the assay on A549 was determined as 3.12 µM; with HepG2 it was 2.98 µM; with MCF7, 3.1 µM.
As for `COc1cc(C2=NOC(c3cccc(O)c3)C2)ccc1OCc1nnn[nH]1` (configuration not stated), the IC50 in the assay on A549 was found to be 25 µM; in the assay on HepG2, 1.56 µM; with MCF7, 6.25 µM.
For `COc1cc(C2=NNC(c3ccc(C)cc3)C2)ccc1OCc1nnn[nH]1` (configuration not stated), the IC50 in the assay on A549 is 0.99 µM; with HepG2, 1.08 µM; in the assay with MCF7 it was 1.76 µM.
For the compound `COc1ccc(/C=C\c2cc(OC)c(OC)c(OC)c2)cc1O` [COMBRETASTATIN A4], the IC50 came to 0.05 µM in the assay with A549, 0.009 µM with HepG2 and 0.04 µM with MCF7.
With `COc1ccc(C2CC(c3ccc(OCc4nnn[nH]4)c(OC)c3)=NN2)cc1OC` (configuration not stated), the values for the IC50 with A549, with HepG2 and with MCF7 were 2.82 µM, 3.06 µM and 2.94 µM, respectively.
For `COc1ccc(C2CC(c3ccc(OCc4nnn[nH]4)c(OC)c3)=NO2)cc1` (configuration not stated) the same measures were 6.25 µM, 12.5 µM and 12.5 µM.
Turning to `COc1cc(C2=NOC(c3ccc(Cl)cc3)C2)ccc1OCc1nnn[nH]1` (configuration not stated), the IC50 in the assay on A549 came out at 6.25 µM; in the assay on HepG2, 12.5 µM; in the assay with MCF7, 6.25 µM.
In the case of `COc1cc(C2=NOC(c3ccc(C)cc3)C2)ccc1OCc1nnn[nH]1` (configuration not stated), the IC50 with A549 came to 0.78 µM; in the assay with HepG2 it was 6.25 µM; in the assay on MCF7 it was 12.5 µM.
Regarding `COc1cc(C2=NNC(c3ccccc3)C2)ccc1OCc1nnn[nH]1` (configuration not stated), the IC50 with A549 stood at 2.98 µM; in the assay on HepG2 it was 3.15 µM; with MCF7, 3.16 µM.
`COc1cc(C2=NOC(c3ccc(F)cc3)C2)ccc1OCc1nnn[nH]1` (configuration not stated): the IC50 in the assay with A549, in the assay on HepG2 and with MCF7 was 3.12 µM in each case.
On to `COc1cc(C2=NNC(c3ccc(O)cc3)C2)ccc1OCc1nnn[nH]1` (configuration not stated), for which the IC50 in the assay on A549 worked out at 1.16 µM; with HepG2 it was 2.02 µM; with MCF7, 1.94 µM.
With `COc1cc(C2=NNC(c3cccc(O)c3)C2)ccc1OCc1nnn[nH]1` (configuration not stated), the values for the 50% inhibitory concentration (IC50) in the assay on A549, in the assay on HepG2 and in the assay with MCF7 were 2.24 µM, 2.88 µM and 2.16 µM, respectively.
For `COc1cc(C2=NOC(c3ccccc3)C2)ccc1OCc1nnn[nH]1` (configuration not stated), the IC50 in the assay on A549 amounted to 6.25 µM; in the assay with HepG2, 6.25 µM; with MCF7, 12.5 µM.
Turning to `COc1cc(C2=NNC(c3ccc(F)cc3)C2)ccc1OCc1nnn[nH]1` (configuration not stated), the IC50 in the assay with A549 stood at 0.94 µM; with HepG2, 0.85 µM; at Tubulin it was 2.16 µM; in the assay with MCF7, 0.92 µM. For the same compound, the inhibition on Tubulin (Homo sapiens) [1] was found to be 65.4%. Moreover, at Tubulin (Homo sapiens) [2], the inhibition result is “Active”.

These data come from ChEMBL document CHEMBL4699548, “Ultrasound assisted synthesis of tetrazole based pyrazolines and isoxazolines as potent anticancer agents via inhibition of tubulin polymerization” (Bioorg Med Chem Lett, 2020).
